Activity calls are given as the source filed them. The calls are words filed in the database; no cut-off is given here.
Legend:
HCT-116 [1] = assay: Cytotoxicity against human HCT116 cells after 48 hrs by MTT assay; type: functional; details: HCT-116, 48 h
MCF7 [2] = assay: Cytotoxicity against human MCF7 cells after 48 hrs by MTT assay; type: functional; details: MCF7, 48 h
[3] = molecular target: Cyclin-dependent kinase 9 (Homo sapiens) (UniProt P50750); assay: Inhibition of CDK9-mediated phosphorylation of RNA polymerase 2 at Ser2 in human HCT116 cells after 24 hrs by Western blot analysis; type: cell-based; details: HCT-116
Cyclin-dependent kinase 9 (Homo sapiens), sequence (P50750 whole entry): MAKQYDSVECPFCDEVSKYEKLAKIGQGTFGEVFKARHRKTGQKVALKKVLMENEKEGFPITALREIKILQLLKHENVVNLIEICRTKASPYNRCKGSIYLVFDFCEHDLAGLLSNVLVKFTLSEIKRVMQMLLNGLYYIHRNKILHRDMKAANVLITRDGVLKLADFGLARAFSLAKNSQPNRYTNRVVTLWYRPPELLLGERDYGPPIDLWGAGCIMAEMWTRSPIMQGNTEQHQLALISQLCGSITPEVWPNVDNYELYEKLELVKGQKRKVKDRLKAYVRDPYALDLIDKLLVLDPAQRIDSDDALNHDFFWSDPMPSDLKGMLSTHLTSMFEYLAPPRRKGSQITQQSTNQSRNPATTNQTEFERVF
In short: (§1)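 Western blot of HCT-116 cells after 24 h treatment across a concentration series, probing RNAPII CTD pSer-2 with β-actin as the internal loading control.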

CDK9/cyclin T1 = CDK9/cyclin T1 (Homo sapiens, UniProt P50750); assay: Inhibition of CDK9/CyclinT1; type: protein-complex assay
CDK9/cyclin T1, sequence (O60563 whole entry): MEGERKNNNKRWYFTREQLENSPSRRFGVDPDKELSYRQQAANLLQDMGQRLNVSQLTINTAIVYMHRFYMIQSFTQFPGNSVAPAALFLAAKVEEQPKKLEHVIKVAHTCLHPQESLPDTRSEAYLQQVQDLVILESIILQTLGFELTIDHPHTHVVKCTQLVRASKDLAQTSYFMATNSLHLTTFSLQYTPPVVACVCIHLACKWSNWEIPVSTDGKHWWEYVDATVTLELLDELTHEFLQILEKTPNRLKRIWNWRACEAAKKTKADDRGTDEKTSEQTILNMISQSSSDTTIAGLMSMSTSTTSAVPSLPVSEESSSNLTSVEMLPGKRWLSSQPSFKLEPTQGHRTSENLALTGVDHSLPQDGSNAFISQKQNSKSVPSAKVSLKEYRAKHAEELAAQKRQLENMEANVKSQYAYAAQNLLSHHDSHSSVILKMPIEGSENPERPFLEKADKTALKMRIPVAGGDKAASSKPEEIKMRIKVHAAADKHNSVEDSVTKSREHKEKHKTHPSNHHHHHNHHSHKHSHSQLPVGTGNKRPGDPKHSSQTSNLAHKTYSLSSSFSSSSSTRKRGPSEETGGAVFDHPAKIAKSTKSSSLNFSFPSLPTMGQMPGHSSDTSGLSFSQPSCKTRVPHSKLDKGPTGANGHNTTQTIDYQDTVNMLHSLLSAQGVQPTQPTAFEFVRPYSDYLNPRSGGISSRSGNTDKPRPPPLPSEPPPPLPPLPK
CDK9/cyclin T1, sequence (P50750 whole entry): as the sequence (P50750 whole entry) above

[4] = molecular target: Cyclin-dependent kinase 2/cyclin A (Homo sapiens) (UniProt P24941+P20248+P78396); assay: Inhibition of CDK2/Cyclin A; type: protein-complex assay
HCT-116 [5] = assay: Induction of apoptosis in human HCT116 cells assessed as caspase-3 activation at GI50 after 24 hrs; type: functional, cell-based
In short: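 HCT-116 cells exposed for 24 h at the respective GI₅₀ or 5×GI₅₀ concentration, with a DMSO control, then assayed for caspase-3 activity. Data are mean ± s.d. of two independent experiments, and significance versus DMSO was set at p <0.05.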

HCT-116 [6] = assay: Cell cycle arrest in human HCT116 cells at 5 times GI50 after 24 hrs by AnnexinV/PI staining-based flow cytometry; type: functional
[7] = molecular target: Cyclin-dependent kinase 9 (Homo sapiens) (UniProt P50750); assay: Inhibition of CDK9-mediated phosphorylation of RNA polymerase 2 at Ser2 in human HCT116 cells at GI50 after 24 hrs by Western blot analysis; type: cell-based; details: HCT-116; in short: as §1
[8] = molecular target: Cyclin-dependent kinase 9 (Homo sapiens) (UniProt P50750); assay: Inhibition of CDK9 in human HCT116 cells assessed as reduction in Mcl-1 protein level at GI50 after 24 hrs by Western blot analysis; type: cell-based; details: HCT-116
[9] = molecular target: Cyclin-dependent kinase 9 (Homo sapiens) (UniProt P50750); assay: Inhibition of CDK9 in human HCT116 cells assessed as reduction in MDM2 protein level at GI50 after 24 hrs by Western blot analysis; type: cell-based; details: HCT-116
HCT-116 [10] = assay: Induction of apoptosis in human HCT116 cells assessed as early apoptosis cells at 5 times GI50 after 24 hrs by AnnexinV/PI staining-based flow cytometry; type: functional
In short: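 HCT-116 cells were treated for 24 h alongside a DMSO control, stained with annexin V/PI and analysed by flow cytometry. Early apoptotic cells were scored as AnnV+/PI−, and late apoptotic cells as AnnV+/PI+. Values are mean ± s.d.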

HCT-116 [11] = assay: Cell cycle arrest in human HCT116 cells assessed as accumulation at G2/M phase at 5 times GI50 after 24 hrs by […]PI staining-based flow cytometry; type: functional
HCT-116 [12] = assay: Induction of apoptosis in human HCT116 cells assessed as at 5 times GI50 after 24 hrs by AnnexinV/PI staining-based flow cytometry
HCT-116 [13] = assay: Ratio of DRB GI50 to compound GI50 for human HCT116 cells; type: functional
MCF7 [14] = assay: Ratio of DRB GI50 to compound GI50 for human MCF7 cells; type: functional

SMILES	GI50 (HCT-116 [1]) [µM]	GI50 (MCF7 [2]) [µM]	further results
O=[N+]([O-])c1ccc(Cn2c(C(F)(F)F)nc3cc(Cl)c(Cl)cc32)cc1	81.6	97.3	
COc1cc2ncn([C@@H]3O[C@H](CO)[C@@H](O)[C@H]3O)c2cc1OC	> 100	> 100	
CCc1nc2cc(Cl)c(Cl)cc2[nH]1	46	48	
FC(F)(F)c1nc2cc(Cl)c(Cl)cc2n1CC1CC1	61.3	60.2	
FC(F)(F)c1ccc(Cn2c(C(F)(F)F)nc3cc(Cl)c(Cl)cc32)cc1	19	17	
OC[C@H]1O[C@@H](n2cnc3cc(F)c(F)cc32)[C@H](O)[C@@H]1O	67	57.9	
Nc1ccccc1Cn1c(C(F)(F)F)nc2cc(Cl)c(Cl)cc21	26.1	55.6	
Cc1nc2cc(Cl)c(Cl)cc2n1C1CCCC1	13	40	inhibition [3]: Dose-dependent effect; Ki (CDK9/cyclin T1): 1.51 µM; inhibition [4]: inactive; Activity (HCT-116 [5]): Active; Activity (HCT-116 [6]): inactive; inhibition [7]: Active; inhibition [8]: Active; inhibition [9]: Active; Activity (HCT-116 [10]): >17%
Cn1c(C(F)(F)F)nc2cc(Cl)c(Cl)cc21	56	39	
Cc1cc2nc(C(F)(F)F)[nH]c2cc1C	56	17	
Clc1cc2ncn(C3CCCC3)c2cc1Cl	37	42	
O=[N+]([O-])c1cccc(Cn2c(C(F)(F)F)nc3cc(Cl)c(Cl)cc32)c1	22.8	60	
Fc1ccccc1-c1nc2cc(Cl)c(Cl)cc2[nH]1	56.5	47.5	
CCc1nc2cc(Cl)c(Cl)cc2n1C1CCCC1	38	52	
OC[C@H]1O[C@@H](n2cnc3cc(Cl)c(Cl)cc32)[C@H](O)[C@@H]1O [DICHLORORIBOBENZIMIDAZOLE]	25	36	Activity (HCT-116 [5]): Active; Activity (HCT-116 [11]): Active; Activity (HCT-116 [10]): 20%
Nc1cccc(Cn2c(C(F)(F)F)nc3cc(Cl)c(Cl)cc32)c1	22.6	77.5	
FC(F)(F)c1nc2cc(Cl)c(Cl)cc2n1Cc1ccccc1	8.6	8.7	

SMILES	GI50 (HCT-116 [1]) [µM]	GI50 (MCF7 [2]) [µM]	further results
CC(C)n1c(C(F)(F)F)nc2cc(Cl)c(Cl)cc21	81.9	70.5	
O=[N+]([O-])c1ccccc1Cn1c(C(F)(F)F)nc2cc(Cl)c(Cl)cc21	5.9	1.5	
FC(F)(F)c1nc2cc(Cl)c(Cl)cc2n1C1CCCC1	22	21	
CSc1nc2cc(Cl)c(Cl)cc2n1C1CCCC1	2.9	3.9	Ki (CDK9/cyclin T1): > 5 µM
Cc1cc2nc[nH]c2cc1C [DIMEDAZOL]	51	20	
CS(=O)(=O)c1nc2cc(Cl)c(Cl)cc2n1C1CCCC1	0.6	0.6	Ki (CDK9/cyclin T1): > 5 µM; Activity (HCT-116 [5]): Active; Activity (HCT-116 [6]): inactive; Activity (HCT-116 [12]): <7%
CC(C)c1nc2cc(Cl)c(Cl)cc2n1C1CCCC1	9	43	Ki (CDK9/cyclin T1): 3.33 µM; inhibition [4]: inactive
CCn1c(C(F)(F)F)nc2cc(Cl)c(Cl)cc21	95.3	72.9	
Cc1nc2cc(Cl)c(Cl)cc2[nH]1	51	28	
Clc1cc2nc[nH]c2cc1Cl	66	73	
C[S+]([O-])c1nc2cc(Cl)c(Cl)cc2n1C1CCCC1 (stereo not drawn)	0.5	0.5	Ki (CDK9/cyclin T1): > 5 µM; Activity (HCT-116 [5]): Active; Activity (HCT-116 [6]): inactive; Activity (HCT-116 [12]): <7%
FC(F)(F)c1nc2cc(Cl)c(Cl)cc2[nH]1	7	6	RatioGI50 (HCT-116 [13]): 3.5; RatioGI50 (MCF7 [14]): 6
CCc1nc2ccccc2n1[C@@H]1O[C@H](CO)[C@@H](O)[C@H]1O	70.6	71.3	
Clc1cc2nc(-c3ccccc3Cl)[nH]c2cc1Cl	23	22	
FC(F)(F)c1cccc(Cn2c(C(F)(F)F)nc3cc(Cl)c(Cl)cc32)c1	50.5	68	
C=CCn1c(C(F)(F)F)nc2cc(Cl)c(Cl)cc21	89.2	87	
CC(C)c1nc2cc(Cl)c(Cl)cc2[nH]1	52	57	

Reference: ChEMBL document CHEMBL1944568, “Synthesis and biological evaluation of benzo[d]imidazole derivatives as potential anti-cancer agents” (Bioorg Med Chem Lett, 2012)
